{"source": "ChEMBL document CHEMBL1681666", "about": "“Synthesis and in vitro screening of novel N-benzyl aplysinopsin analogs as potential anticancer agents” (2011)", "type_in_all_cases": "functional", "key": {"NCI-H522": {"tested_on": "NCI-H522", "experiment": "Anticancer activity against human NCI-H522 cells", "summary_of_the_method": "(§1)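 NCI 60-cell human tumour panel (leukemia, lung, colon, CNS, melanoma, ovarian, renal, prostate, breast). A first-stage single-dose screen at 10 µM was run. Compounds giving over 60% growth inhibition in at least eight lines went on to a five-dose response. Effect was plotted against log10 molar concentration per line. GI50 is the concentration giving 50% reduction in net protein increase versus control cells. LC50 is the concentration lethal to 50% of cells.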"}, "SF-295": {"tested_on": "SF-295", "experiment": "Anticancer activity against human SF295 cells", "summary_of_the_method": "as §1"}, "SN12C": {"tested_on": "SN12C", "experiment": "Anticancer activity against human SN12C cells", "summary_of_the_method": "as §1"}, "U-251": {"tested_on": "U-251", "experiment": "Anticancer activity against human U251 cells", "summary_of_the_method": "(§2)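 NCI 60-cell-line panel. A single-dose (10 µM) prescreen was run first. Compounds giving over 60% growth inhibition in at least eight lines then went to five-dose response studies. Dose-response curves of effect versus log10 concentration. GI50 is the molar concentration giving a 50% reduction in net protein increase versus control cells. LC50 is the concentration lethal to 50% of cells.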"}, "MDA-MB-231": {"tested_on": "MDA-MB-231", "experiment": "Anticancer activity against human MDA-MB-231 cells", "summary_of_the_method": "as §1"}, "IGROV-1": {"tested_on": "IGROV-1", "experiment": "Anticancer activity against human IGROV1 cells", "summary_of_the_method": "as §1"}, "K562": {"tested_on": "K562", "experiment": "Anticancer activity against human K562 cells", "summary_of_the_method": "as §1"}, "LOX IMVI": {"tested_on": "LOX IMVI", "experiment": "Anticancer activity against human LOXIMVI cells", "summary_of_the_method": "as §1"}, "HOP-62": {"tested_on": "HOP-62", "experiment": "Anticancer activity against human HOP62 cells", "summary_of_the_method": "as §1"}, "HL-60(TB)": {"tested_on": "HL-60(TB)", "experiment": "Anticancer activity against human HL-60(TB) cells", "summary_of_the_method": "as §1"}, "[1]": {"experiment": "Anticancer activity against human NCI/ADR cells", "details": "NCI/ADR-RES", "summary_of_the_method": "as §1"}, "NCI-H322M": {"tested_on": "NCI-H322M", "experiment": "Anticancer activity against human NCI-H322M cells", "summary_of_the_method": "as §1"}, "HCT-116": {"tested_on": "HCT-116", "experiment": "Anticancer activity against human HCT116 cells", "summary_of_the_method": "as §1"}, "SNB-75": {"tested_on": "SNB-75", "experiment": "Anticancer activity against human SNB75 cells", "summary_of_the_method": "as §2"}, "HCC 2998": {"tested_on": "HCC 2998", "experiment": "Anticancer activity against human HCC2998 cells", "summary_of_the_method": "as §1"}, "PC-3": {"tested_on": "PC-3", "experiment": "Anticancer activity against human PC3 cells", "summary_of_the_method": "as §1"}, "Malme-3M": {"tested_on": "Malme-3M", "experiment": "Anticancer activity against human MALME-3M cells", "summary_of_the_method": "as §1"}, "SF-539": {"tested_on": "SF-539", "experiment": "Anticancer activity against human SF539 cells", "summary_of_the_method": "as §1"}, "A549": {"tested_on": "A549", "experiment": "Anticancer activity against human A549 cells", "summary_of_the_method": "as §1"}, "SK-MEL-28": {"tested_on": "SK-MEL-28", "experiment": "Anticancer activity against human SK-MEL-28 cells", "summary_of_the_method": "as §1"}, "NCI-H23": {"tested_on": "NCI-H23", "experiment": "Anticancer activity against human NCI-H23 cells", "summary_of_the_method": "as §1"}, "OVCAR-3": {"tested_on": "OVCAR-3", "experiment": "Anticancer activity against human OVCAR3 cells", "summary_of_the_method": "as §1"}, "UACC-62": {"tested_on": "UACC-62", "experiment": "Anticancer activity against human UACC62 cells", "summary_of_the_method": "as §2"}, "786-0": {"tested_on": "786-0", "experiment": "Anticancer activity against human 786-0 cells", "summary_of_the_method": "as §1"}, "MCF7": {"tested_on": "MCF7", "experiment": "Anticancer activity against human MCF7 cells", "summary_of_the_method": "as §1"}, "CCRF-CEM": {"tested_on": "CCRF-CEM", "experiment": "Anticancer activity against human CCRF-CEM cells", "summary_of_the_method": "as §1"}, "[2]": {"experiment": "Anticancer activity against human […] cells", "summary_of_the_method": "as §1"}, "SK-MEL-2": {"tested_on": "SK-MEL-2", "experiment": "Anticancer activity against human SK-MEL-2 cells", "summary_of_the_method": "as §1"}, "HT-29": {"tested_on": "HT-29", "experiment": "Anticancer activity against human HT-29 cells", "summary_of_the_method": "as §1"}, "[3]": {"details": "read-out: LC50 (the source's name)"}}}
{"smiles": "N=C1NC(=O)/C(=C/c2cn(Cc3ccc(F)cc3)c3ccc(Cl)cc23)S1", "values": [{"measurement": "GI50", "setting": "NCI-H522", "result": 11, "unit": "µM"}, {"measurement": "CC50", "setting": "NCI-H522; [3]", "result": "> 100", "unit": "µM"}, {"measurement": "GI50", "setting": "SF-295", "result": "> 100", "unit": "µM"}, {"measurement": "CC50", "setting": "SF-295; [3]", "result": "> 100", "unit": "µM"}, {"measurement": "GI50", "setting": "SN12C", "result": "> 100", "unit": "µM"}, {"measurement": "CC50", "setting": "SN12C; [3]", "result": "> 100", "unit": "µM"}, {"measurement": "GI50", "setting": "U-251", "result": 2.94, "unit": "µM"}, {"measurement": "CC50", "setting": "U-251; [3]", "result": "> 100", "unit": "µM"}, {"measurement": "GI50", "setting": "MDA-MB-231", "result": 6.45, "unit": "µM"}, {"measurement": "CC50", "setting": "MDA-MB-231; [3]", "result": "> 100", "unit": "µM"}, {"measurement": "GI50", "setting": "IGROV-1", "result": 3.02, "unit": "µM"}, {"measurement": "CC50", "setting": "IGROV-1; [3]", "result": "> 100", "unit": "µM"}, {"measurement": "GI50", "setting": "K562", "result": 77.6, "unit": "µM"}, {"measurement": "CC50", "setting": "K562; [3]", "result": "> 100", "unit": "µM"}, {"measurement": "GI50", "setting": "LOX IMVI", "result": 2.32, "unit": "µM"}, {"measurement": "CC50", "setting": "LOX IMVI; [3]", "result": "> 100", "unit": "µM"}, {"measurement": "GI50", "setting": "HOP-62", "result": "> 100", "unit": "µM"}, {"measurement": "CC50", "setting": "HOP-62; [3]", "result": "> 100", "unit": "µM"}, {"measurement": "GI50", "setting": "HL-60(TB)", "result": "> 100", "unit": "µM"}, {"measurement": "CC50", "setting": "HL-60(TB); [3]", "result": "> 100", "unit": "µM"}, {"measurement": "GI50", "setting": "[1]", "result": "> 100", "unit": "µM"}, {"measurement": "CC50", "setting": "[1]; [3]", "result": "> 100", "unit": "µM"}, {"measurement": "GI50", "setting": "NCI-H322M", "result": 71, "unit": "µM"}, {"measurement": "CC50", "setting": "NCI-H322M; [3]", "result": "> 100", "unit": "µM"}, {"measurement": "GI50", "setting": "HCT-116", "result": 5.41, "unit": "µM"}, {"measurement": "CC50", "setting": "HCT-116; [3]", "result": "> 100", "unit": "µM"}, {"measurement": "GI50", "setting": "SNB-75", "result": 2.47, "unit": "µM"}, {"measurement": "CC50", "setting": "SNB-75; [3]", "result": "> 100", "unit": "µM"}, {"measurement": "GI50", "setting": "HCC 2998", "result": "> 100", "unit": "µM"}, {"measurement": "CC50", "setting": "HCC 2998; [3]", "result": "> 100", "unit": "µM"}, {"measurement": "GI50", "setting": "PC-3", "result": 23.6, "unit": "µM"}, {"measurement": "CC50", "setting": "PC-3; [3]", "result": "> 100", "unit": "µM"}, {"measurement": "GI50", "setting": "Malme-3M", "result": 23.5, "unit": "µM"}, {"measurement": "CC50", "setting": "Malme-3M; [3]", "result": "> 100", "unit": "µM"}, {"measurement": "GI50", "setting": "SF-539", "result": 4.4, "unit": "µM"}, {"measurement": "CC50", "setting": "SF-539; [3]", "result": "> 100", "unit": "µM"}, {"measurement": "GI50", "setting": "A549", "result": 0.77, "unit": "µM"}, {"measurement": "CC50", "setting": "A549; [3]", "result": "> 100", "unit": "µM"}, {"measurement": "GI50", "setting": "SK-MEL-28", "result": "> 100", "unit": "µM"}, {"measurement": "CC50", "setting": "SK-MEL-28; [3]", "result": "> 100", "unit": "µM"}, {"measurement": "GI50", "setting": "NCI-H23", "result": 60.1, "unit": "µM"}, {"measurement": "CC50", "setting": "NCI-H23; [3]", "result": "> 100", "unit": "µM"}, {"measurement": "GI50", "setting": "OVCAR-3", "result": "> 100", "unit": "µM"}, {"measurement": "CC50", "setting": "OVCAR-3; [3]", "result": 30.1, "unit": "µM"}, {"measurement": "GI50", "setting": "UACC-62", "result": "> 100", "unit": "µM"}, {"measurement": "CC50", "setting": "UACC-62; [3]", "result": "> 100", "unit": "µM"}, {"measurement": "GI50", "setting": "786-0", "result": 37.4, "unit": "µM"}, {"measurement": "CC50", "setting": "786-0; [3]", "result": "> 100", "unit": "µM"}, {"measurement": "GI50", "setting": "MCF7", "result": "> 100", "unit": "µM"}, {"measurement": "CC50", "setting": "MCF7; [3]", "result": "> 100", "unit": "µM"}, {"measurement": "GI50", "setting": "CCRF-CEM", "result": "> 100", "unit": "µM"}, {"measurement": "CC50", "setting": "CCRF-CEM; [3]", "result": "> 100", "unit": "µM"}, {"measurement": "GI50", "setting": "[2]", "result": "> 100", "unit": "µM"}, {"measurement": "CC50", "setting": "[2]; [3]", "result": "> 100", "unit": "µM"}, {"measurement": "GI50", "setting": "SK-MEL-2", "result": "> 100", "unit": "µM"}, {"measurement": "CC50", "setting": "SK-MEL-2; [3]", "result": "> 100", "unit": "µM"}, {"measurement": "GI50", "setting": "HT-29", "result": 20.8, "unit": "µM"}, {"measurement": "CC50", "setting": "HT-29; [3]", "result": "> 100", "unit": "µM"}]}
